Series [1] in a line: The limiting half life time was reported. The method in brief: (§1)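 Time-dependent inactivation of estradiol dehydrogenase was run at several inhibitor concentrations without NAD⁺, in 1 M carbonate buffer (pH 9.2) with glycerol omitted. Points are the mean of three experiments (two at 80 μM). Pseudo-first-order inactivation kinetics gave Ki and limiting t1/2.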
The target of series [2] is T1, 17-beta-hydroxysteroid dehydrogenase type 1 (Homo sapiens) (UniProt P14061).
T1 sequence (whole entry): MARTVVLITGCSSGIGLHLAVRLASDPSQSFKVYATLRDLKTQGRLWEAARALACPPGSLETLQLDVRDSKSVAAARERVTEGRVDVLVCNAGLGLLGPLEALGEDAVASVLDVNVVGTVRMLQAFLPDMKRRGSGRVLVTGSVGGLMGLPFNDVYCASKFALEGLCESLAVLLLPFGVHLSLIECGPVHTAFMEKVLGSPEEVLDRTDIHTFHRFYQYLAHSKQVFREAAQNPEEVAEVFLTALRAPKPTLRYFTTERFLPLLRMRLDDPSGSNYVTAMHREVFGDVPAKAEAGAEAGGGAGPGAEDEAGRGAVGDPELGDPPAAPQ
Put plainly: Tested by protection experiments to demonstrate the inactivation of estradiol dehydrogenase and the kinetic parameter Kapp was reported at a concentration of 150 uM. The method in brief:
(§2)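 Inactivation of estradiol dehydrogenase with inhibitor at 20 μM, either alone or with a protecting ligand: 17β-estradiol or 17α-estradiol at 32 μM, or cofactors at 150 μM. Apparent inactivation rate constant (kapp, min⁻¹) was taken from least-squares fits of the time courses (r ≥ 0.992).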

For series [3], the target named is T1, 17-beta-hydroxysteroid dehydrogenase type 1 (Homo sapiens). Put plainly: Tested by protection experiments to demonstrate the inactivation of estradiol dehydrogenase and the kinetic parameter Kapp was reported at a concentration of 20 uM. Put shortly:
as §2

The target of series [4] is T2, 17-beta-hydroxysteroid dehydrogenase type 1 (Homo sapiens, UniProt P14061).
T2 sequence (P14061 whole entry): T1 sequence (whole entry)
In words: Tested for time-dependent inactivation of the enzyme that followed pseudo- first- order kinetics in the absence of NAD+ and the Ki values were reported. The method in brief: as §1

Series [5] addresses T2, 17-beta-hydroxysteroid dehydrogenase type 1. In words: Tested by protection experiments to demonstrate the inactivation of estradiol dehydrogenase and the kinetic parameter Ki app was reported at a concentration of 20 uM. The settings on record: read-out: Ki app. Put shortly: as §2
Substrate in series [6]: C#CC(O)[C@@]1(C)CCC2c3ccc(O)cc3CCC2C1

Take `C[C@@]1(C(O)C#CC(F)(F)F)CCC2c3ccc(O)cc3CCC2C1` (single isomer, unassigned): the half-life in series [1] worked out at 8 min. Also, the K app came out at 0.011 min⁻¹ in series [2] and 0.021 min⁻¹ in series [3]. In series [4], this molecule showed a Ki of 65 µM.

With `C#CC(=O)[C@@]1(C)CCC2c3ccc(O)cc3CCC2C1` (stereo not given in full), in series [5], the Ki was 2.8 µM.

As to `C[C@]12CC[C@@H]3c4ccc(O)cc4CC[C@H]3[C@@H]1CC[C@H]2O`, in series [3], the K app worked out at 0.01 min⁻¹. As to `NC(=O)c1ccc[n+]([C@@H]2O[C@H](COP(=O)([O-])OP(=O)(O)OC[C@H]3O[C@@H](n4cnc5c(N)ncnc54)[C@H](O)[C@@H]3O)[C@@H](O)[C@H]2O)c1`, the K app in series [3] is 0.013 min⁻¹.

Take `C[C@]1(C(O)C#CC(F)(F)F)CCC2c3ccc(O)cc3CCC2C1` (stereo not given in full): the half-life in series [1] came to 7 min. For the same molecule, the K app in series [2] was 0.014 min⁻¹; in series [3], 0.026 min⁻¹. In series [4], the Ki amounted to 59 µM.

`NC(=O)C1=CN(C2OC(COP(=O)(O)OP(=O)(O)OC[C@H]3O[C@@H](n4cnc5c(N)ncnc54)[C@H](O)[C@@H]3O)[C@H](O)[C@@H]2O)C=CC1` (stereo not given in full) displayed a K app in series [3] of 0.025 min⁻¹. Still for that read-out and setting: next, `C[C@]12CC[C@@H]3c4ccc(O)cc4CC[C@H]3[C@@H]1CC[C@@H]2O`: 0.013 min⁻¹; `C[C@]12CC[C@@H]3c4ccc(O)cc4CC[C@H]3[C@@H]1CC[C@@H]2O.NC(=O)C1=CN([C@@H]2O[C@H](COP(=O)(O)OP(=O)(O)OC[C@H]3O[C@@H](n4cnc5c(N)ncnc54)[C@H](O)[C@@H]3O)[C@@H](O)[C@H]2O)C=CC1`: 0.013 min⁻¹.

B1: 17-beta-hydroxysteroid dehydrogenase type 1 (Homo sapiens), P14061 (protein)
chain: T1 sequence (whole entry)
With B1, the Km in series [6] was found to be 79 µM.

As a reminder, the half-life is how long it takes for the measured level to halve. Lower therefore signals fast loss. For orientation: Km means the substrate concentration at which the rate is half of its maximum.

The values above are taken from ChEMBL document CHEMBL1125169, “Trifluoromethylacetylenic alcohols as affinity labels: inactivation of estradiol dehydrogenase by a trifluoromethylacetylenic secostradiol” (J Med Chem, 1990).
